Results reported in ChEMBL document CHEMBL3808334, “Synthesis and in vitro evaluation of novel triazine analogues as anticancer agents and their interaction studies with bovine serum albumin” (Eur J Med Chem, 2016).

Experiments:
Type in all cases: functional
SN12C = assay: Growth inhibition of human SN12C cells assessed as cell growth at 10^-4 M incubated for 48 hrs by sulforhodamine B assay; conditions: read-out: Activity
[1] = Growth inhibition of human Hs 578T cells assessed as cell growth at 10^-4 M incubated for 48 hrs by sulforhodamine B assay; conditions: read-out: Activity
[2] = Growth inhibition of human BT549 cells assessed as cell growth at 10^-4 M incubated for 48 hrs by sulforhodamine B assay; conditions: BT-549, 48 h, read-out: Activity
Procedure, shortened: (§1)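 Five-dose assay: five concentrations from 10-fold or ½-log serial dilutions. Cells are plated at 5,000–40,000 per well according to doubling time, grown 24 h, then exposed 48 h at 37 °C, 5% CO₂. Fixed with cold 50% TCA (final addition) for 60 min at 4 °C and stained with 0.4% SRB in 1% acetic acid. Bound dye is solubilized in 10 mM Tris base and read at 515 nm. GI₅₀ is where [(Ti−Tz)/(C−Tz)]×100 = 50, with a time-zero plate as Tz.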

[3] = Growth inhibition of human HOP62 cells incubated for 48 hrs by sulforhodamine B assay; conditions: HOP-62, 48 h
Procedure, shortened: (§2)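 Cells seeded at 5,000–40,000/well according to doubling time and preincubated 24 h at 37 °C, 5% CO2. Time-zero plates were TCA-fixed. DMSO concentrate was diluted in medium with 50 µg/ml gentamicin to give five concentrations (10-fold or ½ log steps), then exposed 48 h. Cells were TCA-fixed, stained with 0.4% SRB and read at 515 nm. Percent growth was taken against time-zero and control; GI50, TGI and LC50 derived.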

786-0 = assay: Growth inhibition of human 786-0 cells incubated for 48 hrs by sulforhodamine B assay; conditions: 786-0, 48 h; procedure, shortened: as §1
[4] = Growth inhibition of human OVCAR8 cells assessed as cell growth at 10^-8 M incubated for 48 hrs by sulforhodamine B assay; conditions: OVCAR-8, 48 h, read-out: Activity
[5] = Growth inhibition of human UO31 cells assessed as cell growth at 10^-8 M incubated for 48 hrs by sulforhodamine B assay; conditions: UO-31, 48 h, read-out: Activity
[6] = Growth inhibition of human PC3 cells assessed as cell growth at 10^-8 M incubated for 48 hrs by sulforhodamine B assay; conditions: PC-3, 48 h, read-out: Activity
MCF7 = assay: Growth inhibition of human MCF7 cells assessed as cell growth at 10^-8 M incubated for 48 hrs by sulforhodamine B assay; conditions: MCF7, 48 h, read-out: Activity
[7] = Growth inhibition of human MOLT4 cells assessed as cell growth at 10^-7 M incubated for 48 hrs by sulforhodamine B assay; conditions: MOLT-4, 48 h, read-out: Activity
Procedure, shortened: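 Cells plated at 5,000–40,000/well according to doubling time and preincubated 24 h at 37 °C, 5% CO₂, with time-zero plates TCA-fixed. Drugs were kept as DMSO concentrates at 400× the top concentration and diluted in medium with 50 µg/ml gentamicin. Five 10-fold or ½-log dilutions were run for 48 h, followed by SRB staining and A515. Percent growth = (Ti−Tz)/(C−Tz)×100, or (Ti−Tz)/Tz×100 when Ti<Tz.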

[8] = Growth inhibition of human HCC2998 cells assessed as cell growth at 10^-7 M incubated for 48 hrs by sulforhodamine B assay; conditions: HCC 2998, 48 h, read-out: Activity; procedure, shortened: as §2
EKVX = assay: Growth inhibition of human EKVX cells assessed as cell growth at 10^-4 M incubated for 48 hrs by sulforhodamine B assay; conditions: read-out: Activity; procedure, shortened: as §2
[9] = Growth inhibition of human HCT116 cells assessed as cell growth at 10^-4 M incubated for 48 hrs by sulforhodamine B assay; conditions: HCT-116, 48 h, read-out: Activity; procedure, shortened: as §2
NCI/ADR-RES = assay: Growth inhibition of human NCI/ADR-RES cells assessed as cell growth at 10^-7 M incubated for 48 hrs by sulforhodamine B assay; conditions: read-out: Activity
[10] = Growth inhibition of human SKOV3 cells assessed as cell growth at 10 uM incubated for 48 hrs by sulforhodamine B assay; conditions: SK-OV-3, 48 h, read-out: Activity
MDA-MB-468 = assay: Growth inhibition of human MDA-MB-468 cells assessed as cell growth at 10 uM incubated for 48 hrs by sulforhodamine B assay; conditions: MDA-MB-468, 48 h, read-out: Activity
A549 = assay: Growth inhibition of human A549/ATCC cells assessed as cell growth at 10^-8 M incubated for 48 hrs by sulforhodamine B assay; conditions: A549, 48 h, read-out: Activity; procedure, shortened: as §1
MDA-MB-231 = assay: Growth inhibition of human MDA-MB-231 cells assessed as cell growth at 10^-7 M incubated for 48 hrs by sulforhodamine B assay; conditions: MDA-MB-231, 48 h, read-out: Activity
SR = assay: Growth inhibition of human SR cells assessed as cell growth at 10^-6 M incubated for 48 hrs by sulforhodamine B assay; conditions: read-out: Activity
NCI-H23 = assay: Growth inhibition of human NCI-H23 cells assessed as cell growth at 10^-6 M incubated for 48 hrs by sulforhodamine B assay; conditions: NCI-H23, 48 h, read-out: Activity
NCI-H322M = assay: Growth inhibition of human NCI-H322M cells assessed as cell growth at 10^-6 M incubated for 48 hrs by sulforhodamine B assay; conditions: read-out: Activity
[11] = Growth inhibition of human SNB75 cells assessed as cell growth at 10^-8 M incubated for 48 hrs by sulforhodamine B assay; conditions: SNB-75, 48 h, read-out: Activity
MDA-MB-435 = assay: Growth inhibition of human MDA-MB-435 cells assessed as cell growth at 10^-6 M incubated for 48 hrs by sulforhodamine B assay; conditions: MDA-MB-435, 48 h, read-out: Activity
[12] = Growth inhibition of human HCT116 cells assessed as cell growth at 10^-5 M incubated for 48 hrs by sulforhodamine B assay; conditions: HCT-116, 48 h, read-out: Activity; procedure, shortened: as §2
[13] = Growth inhibition of human SW620 cells assessed as cell growth at 10^-5 M incubated for 48 hrs by sulforhodamine B assay; conditions: SW-620, 48 h, read-out: Activity
[14] = Growth inhibition of human SF268 cells assessed as cell growth at 10^-5 M incubated for 48 hrs by sulforhodamine B assay; conditions: SF-268, 48 h, read-out: Activity
[15] = Growth inhibition of human LOXIMVI cells assessed as cell growth at 10^-5 M incubated for 48 hrs by sulforhodamine B assay; conditions: LOX IMVI, read-out: Activity
[16] = Growth inhibition of human OVCAR3 cells assessed as cell growth at 10^-5 M incubated for 48 hrs by sulforhodamine B assay; conditions: OVCAR-3, 48 h, read-out: Activity

Clc1ccc(-c2nc(Nc3ccc(-c4nc5ccccc5[nH]4)cc3)nc(N3CCOCC3)n2)cc1
growth at 100 µM (SN12C): -14%
growth at 100 µM [1]: -7%
growth at 100 µM [2]: -13%
GI50 ([3]; read-out: GI50): 1400 nM
TGI ([3]; read-out: TGI): 3040 nM
GI50 ([3]; read-out: pGI50 (converted)): 1410 nM
TGI ([3]; read-out: pTGI (converted)): 3020 nM
GI50 (786-0; read-out: GI50): 177 nM
TGI (786-0; read-out: TGI): 348 nM
GI50 (786-0; read-out: pGI50 (converted)): 178 nM
TGI (786-0; read-out: pTGI (converted)): 347 nM
growth at 0.01 µM [4]: 104%
growth at 0.01 µM [5]: 79%
growth at 0.01 µM [6]: 98%
growth at 0.01 µM (MCF7): 92%
growth at 0.1 µM [7]: 90%
growth at 0.1 µM [8]: 93%
growth at 100 µM (EKVX): -15%
growth at 100 µM [9]: -34%
growth at 0.1 µM (NCI/ADR-RES): 101%
growth at 10 µM [10]: -89.9%
growth at 10 µM (MDA-MB-468): -84%
growth at 0.01 µM (A549): 96%
growth at 0.1 µM (MDA-MB-231): 92%
growth at 1 µM (SR): -19%
growth at 1 µM (NCI-H23): 85%
growth at 1 µM (NCI-H322M): 2%
growth at 0.01 µM [11]: 83%
growth at 1 µM (MDA-MB-435): 36%
growth at 10 µM [12]: -76%
growth at 10 µM [13]: -79%
growth at 10 µM [14]: -80%
growth at 10 µM [15]: -70%
growth at 10 µM [16]: -93%

c1ccc2[nH]c(-c3ccc(Nc4nc(N5CCCCC5)nc(N5CCOCC5)n4)cc3)nc2c1
growth at 100 µM (SN12C): -12%
growth at 100 µM [1]: -12%
growth at 100 µM [2]: -50%
GI50 ([3]; read-out: GI50): 1920 nM
LC50 ([3]; read-out: LC50): 9730 nM
TGI ([3]; read-out: TGI): 4320 nM
GI50 ([3]; read-out: pGI50 (converted)): 1910 nM
LC50 ([3]; read-out: pLC50 (converted)): 9770 nM
TGI ([3]; read-out: pTGI (converted)): 4370 nM
GI50 (786-0; read-out: GI50): 1540 nM
CC50 (786-0; read-out: LC50 (the source's name)): 6680 nM
TGI (786-0; read-out: TGI): 3210 nM
GI50 (786-0; read-out: pGI50 (converted)): 1550 nM
CC50 (786-0; read-out: pLC50 (the source's name) (converted)): 6610 nM
TGI (786-0; read-out: pTGI (converted)): 3240 nM
growth at 0.01 µM [4]: 96%
growth at 0.01 µM [5]: 85%
growth at 0.01 µM [6]: 96%
growth at 0.01 µM (MCF7): 95%
growth at 0.1 µM [7]: 100%
growth at 0.1 µM [8]: 105%
growth at 100 µM (EKVX): 1%
growth at 100 µM [9]: -75%
growth at 0.1 µM (NCI/ADR-RES): 98%
growth at 10 µM [10]: 22.5%
growth at 10 µM (MDA-MB-468): -3.66%
growth at 0.01 µM (A549): 94%
growth at 0.1 µM (MDA-MB-231): 98%
growth at 1 µM (SR): 44%
growth at 1 µM (NCI-H23): 91%
growth at 1 µM (NCI-H322M): 93%
growth at 0.01 µM [11]: 75%
growth at 1 µM (MDA-MB-435): 95%
growth at 10 µM [12]: -67%
growth at 10 µM [13]: -29%
growth at 10 µM [14]: 5%
growth at 10 µM [15]: -72%
growth at 10 µM [16]: -25%
